# Laboratory results published in article PMC8197731 (The journal of pain, 2021).
# Entries after “also recorded” stand apart in the source; their conditions may differ.
# How the values were obtained:
# WT and PAR3^−/− mice [1] = test: Facial grimacing; assay type: in vivo, mouse; conditions: for facial grimacing, PAR3^−/− and WT / facial grimacing, WT and PAR3^−/−: male
# WT and PAR3^−/− mice [2] = test: Mechanical paw withdrawal threshold; assay type: in vivo, mouse
# [3] = test system: lamina IIo neurons in lumbar segments of mouse spinal cord
# WT and PAR3^−/− mice [4] = assay type: in vivo, mouse
# Method in brief: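 Eight-week-old male mice were primed by intraplantar injection and allowed to recover completely (14 d), then given 100 ng PGE2 into the same hind paw. Facial expressions were video-recorded with mice placed individually in 9×5×5 cm cubicles, using an adapted mouse grimace scale protocol. Scores were averaged per time point for each cohort, with 4 mice per genotype.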
# WT and PAR3^−/− mice [5] = assay type: in vivo, mouse; remark: listed apart in the source
# [6] = test system: human A-498 carcinoma cells; conditions: ref [35]; cited from earlier work
# rat astrocytes = conditions: ref [60]; cited from earlier work
# mouse lung fibroblasts = conditions: ref [35]; cited from earlier work
# [7] = test system: human smooth muscle cells; conditions: ref [6]; cited from earlier work
# Murine PAR3 = conditions: COS-7 cells transfected with murine PAR3; ref [47]; cited from earlier work
# human PAR3 [8] = target: T1, human PAR3 (Homo sapiens, UniProt O00254); conditions: COS-7 cells transfected with human PAR3; ref [30]; cited from earlier work
# T1 sequence (O00254 22-374): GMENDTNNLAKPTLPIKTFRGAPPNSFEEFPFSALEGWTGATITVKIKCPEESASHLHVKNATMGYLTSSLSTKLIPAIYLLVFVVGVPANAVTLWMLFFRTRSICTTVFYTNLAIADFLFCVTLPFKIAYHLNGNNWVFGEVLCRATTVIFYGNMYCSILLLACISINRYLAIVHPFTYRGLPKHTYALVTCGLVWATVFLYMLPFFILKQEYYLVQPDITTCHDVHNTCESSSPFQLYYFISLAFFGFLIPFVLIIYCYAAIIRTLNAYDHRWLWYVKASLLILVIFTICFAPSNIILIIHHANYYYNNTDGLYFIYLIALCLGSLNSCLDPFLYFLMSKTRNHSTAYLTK
# [9] = test system: HEK293 cells not induced to express PAR3; test: RTCA; assay type: cell-based; conditions: varying concentrations of C660; Cell Index
# Method in brief: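 Uninduced HEK293 Flp-In T-Rex cells were plated on poly-L-lysine E-plates in DMEM/F12 with 5% FBS, run alongside tetracycline-induced cells. Compound was added in quadruplicate at varying final concentrations once impedance stabilized (~6 h). Cell Index, calculated as (Zi−Z0)/15 Ω, was recorded every minute for 4 h, and peak changes after addition were taken.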
# WT and PAR3^−/− mice [10] = test: Thermal sensitivity; assay type: in vivo, mouse; conditions: C660, Hargreaves
# [11] = Solubility of the synthesized ligands; assay type: physicochemical; conditions: aqueous buffers (as printed for C751)
# human PAR3 [12] = target: T1, human PAR3; test: RTCA; assay type: cell-based
# Method in brief: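 HEK293 Flp-In T-Rex cells stably carrying human PAR3 were induced with tetracycline (0.3 or 1 μg/mL, 48 h), then plated on poly-L-lysine E-plates in DMEM/F12 with 5% FBS. At Cell Index stabilization (~6 h), compound was added in quadruplicate at varying final concentrations. CI was read every minute for 4 h. Peak CI changes were normalized to percent of the plate's peak response, and EC50 was fitted across multiple plates.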
# [13] = TFFLLR-NH2 100 μg, i.pl, male, n = 4/group
# [14] = primed with IL-6 0.1 ng, i.pl, PGE2 100 ng after 14 d, n = 4/group
# [15] = thrombin 10 units, i.pl, male, n = 4/group
# [16] = thrombin 10 units, i.pl, male, n = 4/group, listed as thrombin
# [17] = C660 30 pmol intraplantar, WT male mice, n = 4/group
# [18] = primed with 2AT 30 pmol, i.pl, PGE2 100 ng after 14 d, n = 4/group
# [19] = 2AT 30 pmol, hind paw, n = 4/group
compound,measurement,setting,value
TFFLLR-NH2 [reference compound],"duration of facial grimacing, PAR3^−/−","WT and PAR3^−/− mice [1]; TFFLLR-NH2 100 μg, i.pl, PAR3^−/−",up to 5 hours
same,"facial grimacing, PAR3^−/− and WT","WT and PAR3^−/− mice [1]; TFFLLR-NH2 100 μg, i.pl, n = 4/group",induced prolonged facial grimacing in PAR3^−/− but not WT mice
same,"mechanical hypersensitivity, PAR3^−/− vs WT",WT and PAR3^−/− mice [2]; [13],"significantly more robust and prolonged in PAR3^−/− mice; also recorded: more marked in the latter group. Cumulatively, the genotypic differences throughout 48 hours post-injection were significant"
same,"mechanical withdrawal threshold, WT and PAR3^−/−",WT and PAR3^−/− mice [2]; [13],induced mechanical hypersensitivity in both WT and PAR3^−/−; also recorded: significantly reduced mechanical withdrawal thresholds in WT and PAR3^−/− mice
"NC1=N[C@H](O)[C@H]2[C@H]3O[C@]4(O)O[C@@H]([C@@H](O)[C@@]2(N1)[C@@H]4O)[C@]3(O)CO [Tetrodotoxin (TTX), Tetrodotoxin, reference compound]",effect of TTX on C660-induced increase of synaptic event frequency,[3],did not influence the effect of C660 on the increased frequency of synaptic events
AYPGKF-NH2 [reference compound],"facial grimacing, PAR3^−/−, 1 hr","WT and PAR3^−/− mice [1]; AYPGKF-NH2 100 μg, i.pl, PAR3^−/−, 1 hr post-injection, n = 4/group",transiently increased
same,"facial grimacing, WT and PAR3^−/−","WT and PAR3^−/− mice [1]; AYPGKF-NH2 100 μg, i.pl, n = 4/group",did not significantly change withdrawal thresholds and grimacing in WT while a transient effect was seen in PAR3^−/− mice
same,"paw withdrawal threshold, WT and PAR3^−/−","WT and PAR3^−/− mice [2]; AYPGKF-NH2 100 μg, hind paw, male, n = 4/group",did not significantly change withdrawal thresholds and grimacing in WT while a transient effect was seen in PAR3^−/− mice; also recorded: did not change significantly in both WT and PAR3^−/− mice groups
IL-6: inflammatory cytokine interleukin 6,"hyperalgesic priming (facial grimacing), PAR3^−/− vs WT",WT and PAR3^−/− mice [4]; [14],not significantly affected by PGE2 treatment in comparison to WT mice; also recorded: hyperalgesic priming was diminished as measured by mechanical hypersensitivity and grimacing in PAR3^−/− mice
same,"hyperalgesic priming (paw withdrawal), PAR3^−/− vs WT",WT and PAR3^−/− mice [5]; [14],not significantly affected by PGE2 treatment in comparison to WT mice; also recorded: hyperalgesic priming was diminished as measured by mechanical hypersensitivity and grimacing in PAR3^−/− mice; also recorded: loss of hyperalgesic priming
carrageenan,"acute response, WT vs PAR3^−/−","WT and PAR3^−/− mice [2]; carrageenan, male mice (Supplementary Fig. S5A–B)",male WT and PAR3^−/− mice responded similarly to the inflammagen acutely
same,"acute response and hyperalgesic priming, female","WT and PAR3^−/− mice [5]; carrageenan, 8-week old female mice (Supplementary Fig. S6A–D)",loss of hyperalgesic priming occurred in both male and female mice
same,"hyperalgesic priming, PAR3^−/− vs WT, male","WT and PAR3^−/− mice [5]; primed with carrageenan, male mice (Supplementary Fig. S5C–D)",hyperalgesic priming was again reduced in the PAR3^−/− mice; also recorded: loss of hyperalgesic priming
TFRGAP,"ERK activation, A-498 cells",[6],induced extracellular regulated kinase (ERK) activation via PAR1 rather than PAR3
same,Ca2+ response in rat astrocytes,rat astrocytes,elicited a Ca^2+ response in rat astrocytes
same,"ERK activation, mouse lung fibroblasts",mouse lung fibroblasts,induced extracellular regulated kinase (ERK) activation via PAR1 rather than PAR3
same,Ca2+ response in human smooth muscle cells,[7],elicited a Ca^2+ response in rat astrocytes [60] and human smooth muscle cells
Thrombin,"signaling, murine PAR3",Murine PAR3,unable to signal on its own in response to thrombin
same,"duration of facial grimacing, PAR3^−/−","WT and PAR3^−/− mice [1]; thrombin 10 units, i.pl, PAR3^−/−",up to 5 hours
same,"facial grimacing, PAR3^−/− and WT","WT and PAR3^−/− mice [1]; thrombin 10 units, i.pl, n = 4/group",significantly increased facial grimacing in PAR3^−/− but not WT mice
same,"phosphoinositide signaling, human PAR3",human PAR3 [8],able to trigger robust phosphoinositide signaling
same,"mechanical hypersensitivity, PAR3^−/− vs WT",WT and PAR3^−/− mice [2]; [15],"significantly greater in PAR3^−/− mice at 1, 3, and 5 hours post-injection"
same,"mechanical hypersensitivity, WT and PAR3^−/−",WT and PAR3^−/− mice [2]; [15],induced lasting mechanical hypersensitivity in both WT and PAR3^−/− mice
same,"mechanical hypersensitivity, PAR3^−/− vs WT",WT and PAR3^−/− mice [2]; [16],significantly more robust and prolonged in PAR3^−/− mice
same,"mechanical hypersensitivity, WT and PAR3^−/−",WT and PAR3^−/− mice [2]; [16],induced mechanical hypersensitivity in both WT and PAR3^−/−
TFRGAPPNSFEEF-pego3-Hdc [Compound C660],"affective (grimace) response to PGE2 after priming, WT vs PAR3^−/−","WT and PAR3^−/− mice [4]; primed with C660 30 pmol, PGE2 100 ng i.pl after 14 days",robust affective response in WT but not PAR3^−/− mice
same,"facial grimacing overall effect size, WT vs PAR3^−/−","WT and PAR3^−/− mice [1]; C660 30 pmol intraplantar, 24 hr period, n = 4/group",did not differ significantly between groups
same,"facial grimacing, PAR3^−/−","WT and PAR3^−/− mice [1]; C660 30 pmol intraplantar, PAR3^−/− mice",facial grimacing in WT but not PAR3^−/− mice; also recorded: little acute effect
same,"facial grimacing, WT",WT and PAR3^−/− mice [1]; [17],"transient increase in facial grimacing was observed with the WT cohort at the 1 hr time point; also recorded: noted in WT mice, although changes were transient"
same,"RTCA response, cells not induced to express PAR3",[9],did not show a response; also recorded: absent when PAR3 is not expressed
same,"paw withdrawal threshold, PAR3^−/−","WT and PAR3^−/− mice [2]; C660 30 pmol intraplantar, PAR3^−/− male mice, n = 4/group",induces mechanical hypersensitivity and facial grimacing in WT but not PAR3^−/− mice; also recorded: significantly reduced paw withdrawal thresholds in the WT but not PAR3^−/− group; also recorded: little acute effect; also recorded: absent in PAR3 deficient mice
same,"duration of mechanical hypersensitivity, WT",WT and PAR3^−/− mice [2]; [17],up to 24 hrs
same,"paw withdrawal threshold, WT",WT and PAR3^−/− mice [2]; [17],induced mechanical hypersensitivity; also recorded: significantly reduced paw withdrawal thresholds; also recorded: prolonged mechanical hypersensitivity
same,mEPSC amplitude,[3],no change in amplitude
same,mEPSC frequency,[3],increased the frequency of mEPSCs
same,"hyperalgesic priming (paw withdrawal), PAR3^−/−","WT and PAR3^−/− mice [5]; primed with C660 30 pmol, PGE2 100 ng i.pl after 14 days, PAR3^−/−, n = 4/group",partially attenuated in PAR3^−/− cohort; also recorded: greatly reduced
same,"hyperalgesic priming (paw withdrawal), WT","WT and PAR3^−/− mice [5]; primed with C660 30 pmol, PGE2 100 ng i.pl after 14 days, WT, n = 4/group",caused hyperalgesic priming in WT mice
same,heat sensitivity,WT and PAR3^−/− mice [10],did not note any changes in heat sensitivity in either strain of mice
TFRGAPPNSFEEF-pego3-KLIPAIYLLVFVVGV-amide [Compound C751],solubility,[11],low solubility
TFRGAPPNSFEEF-pego3-KRRPAIYLLVFVVGV-amide [Compound C752],solubility,[11],improved
same,activity in RTCA,human PAR3 [12],not active
"2-aminothiazo-4-yl-LIGRL-NH2 [Compound 2AT, reference compound]","facial grimacing after PGE2 (priming), WT and PAR3^−/−",WT and PAR3^−/− mice [4]; [18],increased in both groups
same,"facial grimacing, WT and PAR3^−/−",WT and PAR3^−/− mice [1]; [19],significantly increased (A) mechanical hypersensitivity (B) and facial grimacing
same,"duration of facial grimacing, WT and PAR3^−/−",WT and PAR3^−/− mice [1]; [19],up to 5 hours
same,"mechanical hypersensitivity, WT and PAR3^−/−","WT and PAR3^−/− mice [2]; 2AT 30 pmol, hind paw, male, n = 4/group",significantly increased (A) mechanical hypersensitivity; also recorded: did not show any differences in acute responses in PAR3^−/− mice
same,"duration of mechanical hypersensitivity, WT and PAR3^−/−",WT and PAR3^−/− mice [2]; [19],up to 5 hours
same,"duration of mechanical hyperalgesia after PGE2 (priming), WT","WT and PAR3^−/− mice [5]; primed with 2AT 30 pmol, i.pl, PGE2 100 ng after 14 d, WT",up to 24 hours
same,"mechanical hyperalgesia after PGE2 (priming), WT and PAR3^−/−",WT and PAR3^−/− mice [5]; [18],profound deficit in priming in the PAR3^−/− mice; also recorded: robust in the WT group only; also recorded: loss of hyperalgesic priming
same,"priming effect size (von Frey), WT vs PAR3^−/−","WT and PAR3^−/− mice [5]; primed with 2AT 30 pmol, i.pl, PGE2 100 ng after 14 d, unpaired t-test",significant genotype difference between WT and PAR3^−/− groups
